According to ChEMBL document CHEMBL4334465, “SAR Studies on Aromatic Acylhydrazone-Based Inhibitors of Fungal Sphingolipid Synthesis as Next-Generation Antifungal Agents” (J Med Chem, 2019):
In brackets after ≈: the same amount, converted by molar mass.

Columns and labels:
[1] = test system: Cryptococcus neoformans; assay: Antifungal activity against Cryptococcus neoformans H99 measured after 24 to 72 hrs; type: functional; conditions: var grubii H99
Outline: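 Modified CLSI broth microdilution with inoculum per M27A3. Compounds were serially diluted 32 to 0.03 μg/mL. Media: C. neoformans in HEPES-buffered YNB without amino acids (pH 7.0, 2% glucose); Candida strains in YNB without ammonium sulfate or amino acids plus 1% asparagine (pH 7.0, 2% glucose); A. fumigatus in RPMI (pH 7.0, 2% glucose).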

[2] = test system: Cryptococcus neoformans; assay: Fungicidal activity against Cryptococcus neoformans H99 measured after 24 hrs by time-kill assay; type: functional, var grubii H99
Outline: (§1)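 Overnight C. neoformans washed in PBS and resuspended in HEPES-buffered YNB, pH 7.4. 2 × 10⁴ cells exposed to a range of drug concentrations in 10 mL with 0.5% DMSO final, at 37°C, 5% CO₂, shaking at 200 rpm. Aliquots sampled over 96 h, diluted and plated on YPD; CFU counted after 48 h at 30°C.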

[3] = test system: HepG2; assay: Cytotoxicity against human HepG2 cells after 24 to 48 hrs by MTT assay; type: functional; conditions: read-out: LD50 (the source's name)
Outline: (§2)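 A549 and HepG2 kept in DMEM with 10% FBS and 1% pen-strep. At passage 7, seeded at 10⁵ cells/well and allowed to adhere 14 h. Compound added at 0.03–128 μg/mL, untreated wells as controls. Incubation 37°C, 5% CO₂ for 24 or 48 h. MTT (5 mg/mL in PBS) added for 4 h, formazan dissolved in DMSO, OD570.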

[4] = test system: A549; assay: Cytotoxicity against human A549 cells after 24 to 48 hrs by MTT assay; type: functional; conditions: read-out: LD50 (the source's name); outline: as §2
[5] = Selectivity index, ratio of LD50 for human HepG2 cells to MIC80 for Cryptococcus neoformans H99; type: toxicity; conditions: read-out: Selectivity Index
Outline: (§3)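 SI = LD₅₀/MIC₈₀. Cytotoxicity: A549 or HepG2 cells (DMEM, 10% FBS, passage 7, 10⁵ cells/well) adhered 14 h, then exposed to 0.03–128 μg/mL for 24 or 48 h at 37°C, 5% CO₂; MTT 4 h, formazan dissolved in DMSO, read at 570 nm. MIC₈₀ against C. neoformans from broth microdilution in HEPES-buffered YNB, pH 7.0.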

[6] = Selectivity index, ratio of LD50 for human A549 cells to MIC80 for Cryptococcus neoformans H99; type: toxicity; conditions: read-out: Selectivity Index; outline: as §3
[7] = test system: Cryptococcus neoformans; assay: Fungicidal activity against Cryptococcus neoformans H99 measured after 48 hrs by time-kill assay; type: functional, var grubii H99; outline: as §1

SMILES	MIC80 [1] [µg/mL]	MFC100 [2] [µg/mL]	CC50 [3] [µg/mL]	CC50 [4] [µg/mL]	selectivity ratio [5]	selectivity ratio [6]	MFC100 [7] [µg/mL]
O=C(N/N=C/c1cc(Br)cc(Br)c1O)c1cccc(C(=O)N/N=C/c2cc(Br)cc(Br)c2O)c1	> 16						
O=C(N/N=C/c1cc(Cl)ccc1O)c1cc(Br)ccc1Br	0.25 (≈ 0.578 µM)	0.25 (≈ 0.578 µM)	32 (≈ 74 µM)	59 (≈ 136 µM)	128	236	
O=C(N/N=C/c1cccc(Br)c1O)c1cccc(C(F)(F)F)c1	1 (≈ 2.58 µM)		16 (≈ 41.3 µM)	16 (≈ 41.3 µM)	16	16	2 (≈ 5.17 µM)
Cc1ccc(O)c(/C=N/NC(=O)c2cc(Br)ccc2Br)c1	1 (≈ 2.43 µM)		32 (≈ 77.7 µM)	32 (≈ 77.7 µM)	32	32	0.5 (≈ 1.21 µM)
O=C(N/N=C/c1cc(Cl)cc(Cl)c1O)c1cccc(Br)c1Br	1 (≈ 2.14 µM)		16 (≈ 34.3 µM)	64 (≈ 137 µM)	16	64	1 (≈ 2.14 µM)
Cc1ccc(O)c(/C=N/NC(=O)c2cc(Br)cc(Br)c2O)c1	0.25 (≈ 0.584 µM)	0.25 (≈ 0.584 µM)	8 (≈ 18.7 µM)	4 (≈ 9.34 µM)	32	16	
O=C(N/N=C/c1cc(Br)cc(Br)c1O)c1cccc(Br)c1Br	0.5 (≈ 0.9 µM)		16 (≈ 28.8 µM)	32 (≈ 57.6 µM)	32	64	2 (≈ 3.6 µM)
C/C(=N\NC(=O)c1ccc(Br)cc1Br)c1cc(Br)ccc1O	> 16						
O=C(N/N=C/c1cc(Cl)ccc1O)c1ccc(Br)c(Br)c1	0.06 (≈ 0.139 µM)		32 (≈ 74 µM)	16 (≈ 37 µM)	533	267	1 (≈ 2.31 µM)
O=C(N/N=C/c1cc(OC(F)(F)F)ccc1O)c1ccc(Br)cc1Br	0.25 (≈ 0.519 µM)	2 (≈ 4.15 µM)	64 (≈ 133 µM)	32 (≈ 66.4 µM)	256	128	
Cc1ccccc1C(=O)N/N=C/c1cc(C#N)ccc1O	4 (≈ 14.3 µM)						
O=C(N/N=C/c1cc(F)ccc1O)c1cc(Br)ccc1Br	> 16						
O=C(N/N=C/c1cc(Cl)ccc1O)c1cccc(F)c1F	1 (≈ 3.22 µM)		32 (≈ 103 µM)	72 (≈ 232 µM)	32	72	0.5 (≈ 1.61 µM)
CN(C)c1ccc(C(=O)N/N=C/c2c(O)ccc3ccccc23)cc1	0.5 (≈ 1.5 µM)	2 (≈ 6 µM)	16 (≈ 48 µM)	32 (≈ 96 µM)		64	
Cc1ccccc1-c1nnc(-c2cc(Br)ccc2O)o1	> 16						
CN(C)c1ccc(C(=O)N/N=C/c2cc(Br)ccc2O)cc1	> 16						
Cc1ccc(O)c(/C=N/NC(=O)c2cc(Br)ccc2O)c1	0.25 (≈ 0.716 µM)	0.5 (≈ 1.43 µM)	16 (≈ 45.8 µM)	16 (≈ 45.8 µM)	64	64	
Cc1ccccc1C(=O)N/N=C/c1cc(C(F)(F)F)ccc1O	8 (≈ 24.8 µM)						
CN(/N=C/c1cc(Br)cc(Br)c1O)C(=O)c1ccc(Br)cc1	> 16						
O=C(c1ccc(Br)cc1)n1ccc(-c2cc(Br)cc(Br)c2O)n1	> 16						
O=C(N/N=C/c1cc(Br)cc(Br)c1O)c1cc(Br)cc(Br)c1	> 16						
O=C(N/N=C/c1cc(Br)ccc1O)c1cccc(OC(F)F)c1	0.12 (≈ 0.312 µM)	1 (≈ 2.6 µM)	64 (≈ 166 µM)	8 (≈ 20.8 µM)	533	66.6	
O=C(N/N=C/c1c(O)ccc2ccccc12)c1ccc(Br)cc1Br	0.12 (≈ 0.268 µM)		64 (≈ 143 µM)	16 (≈ 35.7 µM)	533	133	0.5 (≈ 1.12 µM)
O=C(N/N=C/c1ccc(Br)cc1O)c1ccc(OC(F)F)cc1	0.12 (≈ 0.312 µM)	1 (≈ 2.6 µM)	32 (≈ 83.1 µM)	32 (≈ 83.1 µM)	267	267	
O=C(N/N=C/c1ccc(Br)cc1O)c1cc(Br)cc(Br)c1	1 (≈ 2.1 µM)		16 (≈ 33.5 µM)	4 (≈ 8.39 µM)	16	4	1 (≈ 2.1 µM)
C/C(=N\NC(=O)c1cc(Br)ccc1Br)c1cc(Br)ccc1O	> 16						

SMILES	MIC80 [1] [µg/mL]	MFC100 [2] [µg/mL]	CC50 [3] [µg/mL]	CC50 [4] [µg/mL]	selectivity ratio [5]	selectivity ratio [6]	MFC100 [7] [µg/mL]
O=C(N/N=C/c1cc(Br)cc(Br)c1O)c1ccc(CF)cc1	0.5 (≈ 1.16 µM)	0.5 (≈ 1.16 µM)	16 (≈ 37.2 µM)	16 (≈ 37.2 µM)	32	32	
O=C(N/N=C/c1c(O)ccc2ccccc12)c1cc(Br)cc(Br)c1	0.25 (≈ 0.558 µM)	0.5 (≈ 1.12 µM)	4 (≈ 8.93 µM)	2 (≈ 4.46 µM)	16	8	
O=C(N/N=C/c1cc(Cl)cc(Cl)c1O)c1cc(Br)cc(Br)c1	0.5 (≈ 1.07 µM)	0.5 (≈ 1.07 µM)	64 (≈ 137 µM)	64 (≈ 137 µM)	128	128	
Nc1ccc(C(=O)N/N=C/c2ccc(Br)cc2O)cc1	4 (≈ 12 µM)						
O=C(N/N=C/c1cc(Br)cc(Br)c1O)c1ccc(F)cc1	0.12 (≈ 0.288 µM)	0.25 (≈ 0.601 µM)	32 (≈ 76.9 µM)	32 (≈ 76.9 µM)	267	267	
O=C(N/N=C/c1cc(Br)cc(Br)c1O)c1cccc(OC(F)(F)F)c1	4 (≈ 8.3 µM)						
O=C(N/N=C/c1cc(Br)ccc1O)c1cccc(C(=O)N/N=C/c2cc(Br)ccc2O)c1	> 16						
O=C(N/N=C/c1cc(Br)cc(Br)c1O)c1cccc(C(F)(F)F)c1	2 (≈ 4.29 µM)						
O=C(N/N=C/c1cc(Br)ccc1O)c1cc(Br)ccc1Br	0.25 (≈ 0.524 µM)		32 (≈ 67.1 µM)	16 (≈ 33.5 µM)	128	64	1 (≈ 2.1 µM)
Cc1ccc(O)c(/C=N/NC(=O)c2ccc(Br)cc2Br)c1	1 (≈ 2.43 µM)	2 (≈ 4.85 µM)	16 (≈ 38.8 µM)	32 (≈ 77.7 µM)	16	32	
Cc1ccc(O)c(/C=N/NC(=O)c2cccc(Br)c2Br)c1	> 16						
O=C(N/N=C/c1ccc(Br)cc1O)c1cccc(Br)c1	0.5 (≈ 1.26 µM)		8 (≈ 20.1 µM)	64 (≈ 161 µM)	16	128	0.25 (≈ 0.628 µM)
O=C(N/N=C/c1c(O)ccc2ccccc12)c1cc(Br)ccc1Br	0.25 (≈ 0.558 µM)	0.25 (≈ 0.558 µM)	16 (≈ 35.7 µM)	32 (≈ 71.4 µM)	64	128	
O=C(N/N=C/c1ccc(Br)cc1O)c1cccc(Br)c1Br	> 16						
O=C(N/N=C/c1cc(Br)cc(Br)c1O)c1ccc(C(F)(F)F)cc1F	0.12 (≈ 0.248 µM)		16 (≈ 33.1 µM)	64 (≈ 132 µM)	133	533	0.5 (≈ 1.03 µM)
Cc1ccc(O)c(/C=N/NC(=O)c2cc(Br)cc(Br)c2)c1	0.5 (≈ 1.21 µM)	1 (≈ 2.43 µM)	16 (≈ 38.8 µM)	32 (≈ 77.7 µM)	32	64	
O=C(N/N=C/c1cc(Br)cc(Br)c1O)c1ccc(OC(F)(F)F)cc1F	0.06 (≈ 0.12 µM)		16 (≈ 32 µM)	16 (≈ 32 µM)	267	267	0.5 (≈ 1 µM)
C/C(=N\NC(=O)c1cc(Br)ccc1Br)c1cc(Br)cc(Br)c1O	> 16						
CC(=O)Nc1ccc(C(=O)N/N=C/c2ccc(Br)cc2O)cc1	> 16						
O=C(N/N=C/c1ccc(Br)cc1O)c1cccc(C(F)(F)F)c1	0.5 (≈ 1.29 µM)		16 (≈ 41.3 µM)	64 (≈ 165 µM)	32	128	2 (≈ 5.17 µM)
O=C(N/N=C/c1cc(Br)ccc1O)c1ccc(C(F)(F)F)cc1F	0.5 (≈ 1.23 µM)		16 (≈ 39.5 µM)	16 (≈ 39.5 µM)	32	32	1 (≈ 2.47 µM)
C/C(=N\NC(=O)c1ccc(Br)cc1Br)c1cc(Br)cc(Br)c1O	> 16						
O=C(N/N=C/c1ccc(Br)cc1O)c1cccc(F)c1F	0.5 (≈ 1.41 µM)		16 (≈ 45.1 µM)	16 (≈ 45.1 µM)	32	32	0.25 (≈ 0.704 µM)
O=C(N/N=C/c1c(O)ccc2ccccc12)c1cccc(Br)c1Br	> 16						
N#Cc1ccc(O)c(/C=N/NC(=O)c2ccc(Br)cc2Br)c1	8 (≈ 18.9 µM)						
O=C(N/N=C/c1cc(Cl)cc(Cl)c1O)c1cc(Br)ccc1Br	0.5 (≈ 1.07 µM)	0.25 (≈ 0.535 µM)	32 (≈ 68.5 µM)	32 (≈ 68.5 µM)	64	64	
